ChEMBL document CHEMBL5331128, “Alicyclic Ring Size Variation of 4-Phenyl-2-naphthoic Acid Derivatives as P2Y14 Receptor Antagonists” (J Med Chem, 2023)
In brackets after ≈: the same amount, converted by molar mass. Activity calls are given as the source filed them.

Legend:
[1] = Microsomal stability in human liver microsomes assessed as half life; type: ADME, Microsome
[2] = Solubility of compound in pH 7.4 incubated for 20 hrs by pION method; type: physicochemical; conditions: buffer, pH 7.4, 20 h
In short: (§1)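 pION method: 5 mM DMSO stocks diluted 1:100 into pION buffer at pH 4.0 or 7.4, incubated 20 h. Undissolved material removed by centrifugation at 14,000 rpm for 20 min, then supernatant mixed 1:1 with n-propanol. […] Mean ± SD reported.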

Cytochrome P450 2D6 = Cytochrome P450 2D6 (Homo sapiens, UniProt P10635); test: Inhibition of CYP2D6 (unknown origin); type: ADME
Cytochrome P450 2D6, sequence (P10635 whole entry): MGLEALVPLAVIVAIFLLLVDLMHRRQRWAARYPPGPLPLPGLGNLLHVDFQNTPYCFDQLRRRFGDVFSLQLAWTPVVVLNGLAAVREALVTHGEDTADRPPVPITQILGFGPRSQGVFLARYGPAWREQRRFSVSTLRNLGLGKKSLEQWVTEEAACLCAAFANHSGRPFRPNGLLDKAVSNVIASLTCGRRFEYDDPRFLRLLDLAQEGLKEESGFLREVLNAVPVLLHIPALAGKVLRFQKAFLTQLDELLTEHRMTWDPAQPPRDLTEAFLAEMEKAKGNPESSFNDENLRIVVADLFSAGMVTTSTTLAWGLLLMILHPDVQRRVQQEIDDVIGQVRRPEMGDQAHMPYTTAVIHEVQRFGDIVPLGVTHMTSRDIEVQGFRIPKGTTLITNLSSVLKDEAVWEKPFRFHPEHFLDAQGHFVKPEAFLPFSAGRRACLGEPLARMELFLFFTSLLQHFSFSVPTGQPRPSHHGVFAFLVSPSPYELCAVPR

P2Y purinoceptor 14 = molecular target: T1, P2Y purinoceptor 14 (Mus musculus, UniProt Q9ESG6); test: Displacement of fluorescent tracer 4-(4-(1-(4-(1-(6-(3-carboxylato-4-(3-iminio-3H-xanthen-9-yl)benzamido)hexyl)-4,5-dihydro-1H-pyrrol-3-yl)butyl)piperidin-1-ium-4-yl)phenyl)-7-(4-(trifluoromethyl)phenyl)-2-naphthoate from mouse P2Y14R stably expressed in human HEK293 cells by flow cytometry; type: cell-based
T1 sequence (Q9ESG6 whole entry): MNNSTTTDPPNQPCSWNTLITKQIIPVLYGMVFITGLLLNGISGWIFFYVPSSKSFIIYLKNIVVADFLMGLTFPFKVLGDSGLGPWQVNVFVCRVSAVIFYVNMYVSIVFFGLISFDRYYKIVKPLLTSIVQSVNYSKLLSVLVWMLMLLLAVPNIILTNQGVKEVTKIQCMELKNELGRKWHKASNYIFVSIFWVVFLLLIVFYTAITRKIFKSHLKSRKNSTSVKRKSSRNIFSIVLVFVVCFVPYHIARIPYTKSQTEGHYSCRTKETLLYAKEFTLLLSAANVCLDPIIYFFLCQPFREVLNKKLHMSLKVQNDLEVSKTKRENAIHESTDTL
In short: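 Whole-cell competitive binding: CHO cells expressing hP2Y14R (or HEK-293 cells expressing mP2Y14R) incubated with AlexaFluor488-labelled antagonist tracer at 20 nM. […] Ki derived by dividing IC50 by 1.72.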

Cytochrome P450 2C19 = Cytochrome P450 2C19 (Homo sapiens, UniProt P33261); test: Inhibition of CYP2C19 (unknown origin); type: ADME
Cytochrome P450 2C19, sequence (P33261 whole entry): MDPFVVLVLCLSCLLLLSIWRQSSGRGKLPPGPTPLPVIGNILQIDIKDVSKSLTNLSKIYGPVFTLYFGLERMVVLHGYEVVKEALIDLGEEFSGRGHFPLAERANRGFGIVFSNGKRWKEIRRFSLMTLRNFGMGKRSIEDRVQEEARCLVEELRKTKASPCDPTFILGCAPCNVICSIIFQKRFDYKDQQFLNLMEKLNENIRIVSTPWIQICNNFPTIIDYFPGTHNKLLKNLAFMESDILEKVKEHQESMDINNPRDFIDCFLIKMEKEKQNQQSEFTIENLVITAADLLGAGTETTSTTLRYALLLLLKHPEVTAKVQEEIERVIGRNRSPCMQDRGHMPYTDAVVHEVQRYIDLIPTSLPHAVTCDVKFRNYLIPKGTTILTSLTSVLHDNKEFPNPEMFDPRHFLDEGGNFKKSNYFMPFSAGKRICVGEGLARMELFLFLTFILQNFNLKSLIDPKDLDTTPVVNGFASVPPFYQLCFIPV

[3] = molecular target: T2, Muscarinic acetylcholine receptor M5 (Homo sapiens, UniProt P08912); test: Displacement of […] from human muscarinic M5 receptor assessed as inhibition constant by radioligand displacement assay
T2 sequence (P08912 whole entry): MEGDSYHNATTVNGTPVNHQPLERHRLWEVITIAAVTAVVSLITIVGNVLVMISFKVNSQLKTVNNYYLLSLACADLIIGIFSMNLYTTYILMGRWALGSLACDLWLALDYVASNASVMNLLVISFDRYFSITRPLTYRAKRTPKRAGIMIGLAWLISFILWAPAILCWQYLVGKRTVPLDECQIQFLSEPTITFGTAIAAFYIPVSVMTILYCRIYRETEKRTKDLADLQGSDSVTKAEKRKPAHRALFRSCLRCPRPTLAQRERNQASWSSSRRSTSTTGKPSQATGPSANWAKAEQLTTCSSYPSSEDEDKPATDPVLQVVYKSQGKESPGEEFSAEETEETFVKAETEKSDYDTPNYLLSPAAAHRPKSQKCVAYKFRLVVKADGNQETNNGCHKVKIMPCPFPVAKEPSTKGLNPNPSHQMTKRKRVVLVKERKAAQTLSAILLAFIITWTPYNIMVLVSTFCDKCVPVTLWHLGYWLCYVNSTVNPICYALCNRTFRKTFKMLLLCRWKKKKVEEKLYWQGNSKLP

[4] = Stability in mouse plasma assessed as parent compound remaining at 1 uM and measured at 120 mins by LC-MS/MS analysis; type: ADME, cell-free; conditions: 2 h
In short: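 Plasma from human, rat and mouse; percent parent remaining at 120 min.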

Cytochrome P450 3A4 = Cytochrome P450 3A4 (Homo sapiens, UniProt P08684); test: Inhibition of CYP3A4 (unknown origin); type: ADME
Cytochrome P450 3A4, sequence (P08684 whole entry): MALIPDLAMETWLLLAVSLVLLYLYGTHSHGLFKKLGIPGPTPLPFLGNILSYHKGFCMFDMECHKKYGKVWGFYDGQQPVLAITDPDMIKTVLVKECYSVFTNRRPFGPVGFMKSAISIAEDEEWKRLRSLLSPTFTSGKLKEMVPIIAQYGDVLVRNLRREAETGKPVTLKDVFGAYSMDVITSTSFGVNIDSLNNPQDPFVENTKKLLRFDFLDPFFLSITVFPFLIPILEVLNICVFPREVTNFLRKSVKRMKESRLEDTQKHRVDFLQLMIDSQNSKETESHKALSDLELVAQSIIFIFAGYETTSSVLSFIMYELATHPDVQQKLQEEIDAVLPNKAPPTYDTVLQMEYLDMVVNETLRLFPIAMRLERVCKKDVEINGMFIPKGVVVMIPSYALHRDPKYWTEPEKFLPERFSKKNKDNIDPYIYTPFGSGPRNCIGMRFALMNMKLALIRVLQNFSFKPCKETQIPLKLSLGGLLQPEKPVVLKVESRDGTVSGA

[5] = Acute toxicity in Wistar rat assessed as morbidity at 1 to 10 mg/kg, ip and measured upto 24 hrs; type: organism-based; conditions: in vivo, dose 1-10 mg/kg
In short: (§2)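 Male Wistar rats; single dose at 1, 3 or 10 mg/kg i.p., or 0.5 mg/kg i.v. Animals were watched for mortality and morbidity over the experimental period, in the course of a plasma pharmacokinetic study.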

[6] = Protein binding in human plasma assessed as bound fraction; type: ADME, cell-free
[7] = Half life in Wistar rat at 3 mg/kg, ip and measured upto 24 hrs; type: ADME, organism-based; conditions: in vivo
[8] = Cmax in Wistar rat plasma at 1 mg/kg, ip and measured upto 24 hrs; type: ADME, organism-based; set-up: time < 24 hrs, dose 1 mg/kg, route ip
Mus musculus [9] = test: Antiallodynic activity in CCI surgery neuropathic pain Hsd:ICR mouse model assessed as reversal of mechano-allodynia by measuring paw withdrawal threshold at 10 micromol/kg,ip and measured at 0.5 hrs by von frey test; type: functional, organism-based; conditions: dose 10.0 µmol/kg
In short: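 CCI neuropathic pain in adult male Hsd:ICR (CD-1) mice (20–30 g). Single i.p. injection on day 7 after sciatic nerve constriction, at peak pain. Vehicle 10% (Kolliphor HS 15:DMSO 5:95) in saline, 0.2 mL. Paw withdrawal threshold by von Frey filaments on ipsilateral and contralateral hindpaws. Mean ± SD; two-way ANOVA with Dunnett's test versus day 0 and day 7.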

[10] = Acute toxicity in Wistar rat assessed as mortality at 1 to 10 mg/kg, ip and measured upto 24 hrs; type: organism-based; conditions: in vivo, dose 1-10 mg/kg; in short: as §2
[11] = Cmax in Wistar rat plasma at 10 mg/kg, ip and measured upto 24 hrs; type: ADME, organism-based; set-up: time < 24 hrs, dose 10 mg/kg, route ip
[12] = Solubility of compound in pH 4.0 incubated for 20 hrs by pION method; type: physicochemical; conditions: buffer, pH 4, 20 h; in short: as §1
Mus musculus [13] = test: Anti-asthmatic activity against OVA/Aspergillus-sensitized protease-mediated C57BL/6J mouse model allergic asthma assessed as reduction in lymphocytes in BAL fluid at 10 mg/kg,ip followed by 0.5 hrs OVA challenge and measured after 48 hrs; type: functional, organism-based; conditions: time 48.5 hrs
[14] = Cmax in Wistar rat plasma at 3 mg/kg, ip and measured upto 24 hrs; type: ADME, organism-based; set-up: dose 3 mg/kg, time < 24 hrs, route ip
Mus musculus [15] = test: Anti-asthmatic activity against OVA/Aspergillus-sensitized protease-mediated C57BL/6J mouse model allergic asthma assessed as reduction in neutrophils in BAL fluid at 10 mg/kg,ip followed by 0.5 hrs OVA challenge and measured after 48 hrs; type: functional, organism-based; conditions: time 48.5 hrs

O=C(O)c1cc(-c2ccc([C@]3(O)[C@@H]4CNC[C@H]3C4)cc2)c2ccc(-c3ccc(C(F)(F)F)cc3)cc2c1
t1/2 [1]: > 6.67 h | solubility [2]: 1.4 µg/mL (≈ 2.78 µM) | IC50 (Cytochrome P450 2D6): > 30 µM | IC50 (P2Y purinoceptor 14): 0.0048 µM | IC50 (Cytochrome P450 2C19): > 30 µM | Ki [3]: 6 µM | Stability [4]: 100% | IC50 (Cytochrome P450 3A4): > 30 µM | Activity [5]: Non-Toxic | PPB [6]: 99.3% | t1/2 [7]: 4.32 h | Cmax [8]: 500 nM | Activity (Mus musculus [9]): Active | Activity [10]: Non-Toxic | Cmax [11]: 4000 nM | solubility [12]: 7.1 µg/mL (≈ 14.1 µM) | Activity (Mus musculus [13]): inactive | Cmax [14]: 1300 nM | Activity (Mus musculus [15]): inactive
